Data published in ChEMBL document CHEMBL5154635, “Expedited Approach toward the Rational Design of Noncovalent SARS-CoV-2 Main Protease Inhibitors” (J Med Chem, 2022).

Assays:
[1] = Cytotoxicity against African green monkey Vero E6 cells assessed as cell viability incubated for 5 days by neutral red uptake based microplate reader method; type: toxicity, Vero C1008; conditions: chlorocebus sabaeus, time 5 day
In short: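 Vero E6 cells seeded and grown for 24 h, then washed. Serial compound dilutions added in serum-free medium for 5 days at 37 °C. Neutral red (40 μg/mL) taken up for 2–4 h, with absorbance read at 540 nm. CC50 from variable-slope dose-response fit.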

SARS-CoV-2 = test: Antiviral activity against SARS-Cov-2 USA-WA1/2020 isolate infected in African green monkey Vero E6 cells measured after 48 hrs of postinfection by immunofluorescence assay; type: functional, organism-based; conditions: Severe acute respiratory syndrome coronavirus 2, USA-WA1/2020, Vero C1008, 48 h
[2] = target: T1, Replicase polyprotein 1ab (Severe acute respiratory syndrome coronavirus 2, UniProt P0DTD1); test: Non-covalent inhibition of SARS-Cov-2 -Mpro incubated for 30 mins using FRET substrate measured for 1 hr by FRET-based enzymatic assay
[3] = Covalent inhibition of HCoV-OC43 -Mpro incubated for 30 mins using FRET substrate measured for 1 hr by FRET-based enzymatic assay; design: species or system unidentified human coronavirus
[4] = Covalent inhibition of Enterovirus-A17 3Cpro incubated for 30 mins using FRET substrate measured for 1 hr by FRET-based enzymatic assay
In short: (§1)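 Reaction started with the corresponding peptide FRET substrate (final 10 μM) and read at ex 360/em 460 nm at 30 °C for 1 h. Initial velocity taken by linear regression over the first 15 min.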

[5] = Covalent inhibition of Enterovirus-A17 2Apro incubated for 30 mins using FRET substrate measured for 1 hr by FRET-based enzymatic assay; in short: as §1
[6] = Covalent inhibition of MERS-CoV -Mpro incubated for 30 mins using FRET substrate measured for 1 hr by FRET-based enzymatic assay; design: species or system Middle East respiratory syndrome-related coronavirus
[7] = target: T2, Calpain-1 catalytic subunit (Homo sapiens, UniProt P07384); test: Covalent inhibition of Calpain 1 (unknown origin) incubated for 1 hr by FRET-based enzymatic assay
T2 sequence (P07384 whole entry): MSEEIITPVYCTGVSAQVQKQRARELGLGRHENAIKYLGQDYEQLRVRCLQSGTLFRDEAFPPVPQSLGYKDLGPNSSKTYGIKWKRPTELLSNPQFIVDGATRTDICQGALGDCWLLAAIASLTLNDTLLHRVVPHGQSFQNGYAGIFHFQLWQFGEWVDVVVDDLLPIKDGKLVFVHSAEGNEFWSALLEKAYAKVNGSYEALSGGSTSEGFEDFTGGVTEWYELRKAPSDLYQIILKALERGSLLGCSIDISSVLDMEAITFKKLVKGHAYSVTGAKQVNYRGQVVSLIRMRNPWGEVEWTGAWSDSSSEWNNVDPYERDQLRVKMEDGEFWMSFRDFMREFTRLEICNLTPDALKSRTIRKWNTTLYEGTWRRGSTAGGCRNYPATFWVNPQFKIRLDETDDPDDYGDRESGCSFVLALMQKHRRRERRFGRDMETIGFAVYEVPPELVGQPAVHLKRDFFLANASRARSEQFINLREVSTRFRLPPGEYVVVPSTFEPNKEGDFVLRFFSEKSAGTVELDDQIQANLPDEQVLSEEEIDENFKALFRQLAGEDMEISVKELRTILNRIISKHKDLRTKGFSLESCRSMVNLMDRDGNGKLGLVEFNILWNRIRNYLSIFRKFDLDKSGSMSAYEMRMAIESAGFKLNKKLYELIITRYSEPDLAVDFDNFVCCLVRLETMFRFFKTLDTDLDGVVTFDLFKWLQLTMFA
In short: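 Calpain 1 in buffer of 50 mM HEPES, 50 mM NaCl, 10 mM DTT and 5 mM CaCl2 (pH 7.5), with test compound at serial concentrations. The reaction is started with N-succinyl-Leu-Leu-Val-Tyr-AMC (4 mM stock). Fluorescence (ex 360, em 460 nm) is read for 1 h at 30 °C.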

[8] = Covalent inhibition of Enterovirus-D68 3Cpro incubated for 30 mins using FRET substrate measured for 1 hr by FRET-based enzymatic assay; in short: as §1
[9] = Covalent inhibition of Enterovirus-D68 2Apro incubated for 30 mins using FRET substrate measured for 1 hr by FRET-based enzymatic assay; in short: as §1
[10] = Covalent inhibition of SARS-Cov -Mpro incubated for 30 mins using FRET substrate measured for 1 hr by FRET-based enzymatic assay; design: species or system Severe acute respiratory syndrome-related coronavirus
Procathepsin L [11] = target: T3, Procathepsin L (Homo sapiens, UniProt P07711); test: Covalent inhibition of Cathepsin L (unknown origin) incubated for 30 mins using FRET substrate measured for 1 hr by FRET-based enzymatic assay
T3 sequence (P07711 whole entry): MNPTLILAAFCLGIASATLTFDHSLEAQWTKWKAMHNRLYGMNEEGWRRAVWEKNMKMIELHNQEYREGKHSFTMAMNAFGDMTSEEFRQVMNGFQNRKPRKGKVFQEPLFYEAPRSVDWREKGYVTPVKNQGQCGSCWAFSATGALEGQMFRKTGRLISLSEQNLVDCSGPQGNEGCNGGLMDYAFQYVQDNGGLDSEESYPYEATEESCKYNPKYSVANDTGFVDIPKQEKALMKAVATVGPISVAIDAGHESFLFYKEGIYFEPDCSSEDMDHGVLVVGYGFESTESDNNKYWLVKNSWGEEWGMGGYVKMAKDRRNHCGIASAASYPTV

[12] = Selectivity Index, ratio of CC50 for african green monkey vero E6 cells to EC50 for antiviral activity against SARS-Cov-2 USA-WA1/2020 isolate infected in African green monkey Vero E6 cells; type: toxicity, Vero C1008; conditions: read-out: Ratio CC50/EC50
[13] = target: T1, Replicase polyprotein 1ab; test: Non-covalent inhibition of SARS-Cov-2 PLpro incubated for 30 mins using FRET substrate measured for 1 hr by FRET-based enzymatic assay
Procathepsin L [14] = target: T3, Procathepsin L; test: Non-covalent inhibition of Cathepsin L (unknown origin) incubated for 30 mins using FRET substrate measured for 1 hr by FRET-based enzymatic assay
In short: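 Cathepsin L activated for 30 min at 30 °C in 20 mM sodium acetate, 1 mM EDTA, 5 mM DTT, pH 5.5. 300 pM enzyme preincubated with compound for 30 min at 30 °C.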

[15] = target: T1, Replicase polyprotein 1ab; test: Stabilization in SARS-CoV-2 MPro assessed as binding constant incubated for 30 mins in presence of DTT by thermal shift binding assay
In short: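 3 μM SARS-CoV-2 Mpro in Mpro reaction buffer with 4 mM DTT, incubated with varying compound concentrations for 30 min at 30 °C. SYPRO orange added and melt run from 20 to 90 °C at 0.05 °C/s. Tm plotted against concentration and fitted to one-site binding to give apparent Kd.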

[16] = Non-covalent inhibition of SARS-Cov -Mpro incubated for 30 mins using FRET substrate measured for 1 hr by FRET-based enzymatic assay; design: species or system Severe acute respiratory syndrome-related coronavirus
[17] = target: T2, Calpain-1 catalytic subunit; test: Non-covalent inhibition of Calpain 1 (unknown origin) incubated for 1 hr by FRET-based enzymatic assay
In short: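 Calpain 1 in 50 mM HEPES, 50 mM NaCl, 10 mM DTT, 5 mM CaCl2, pH 7.5. Reaction started with N-succinyl-Leu-Leu-Val-Tyr-AMC (4 mM stock).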

CC(C)(C)NC(=O)C(c1cccnc1)N(C(=O)c1ccco1)c1ccc(C(C)(C)C)cc1 (centres undefined)
CC50 at 120 h [1]: > 125 µM | EC50 (SARS-CoV-2): > 20 µM

CC(C)(C)NC(=O)C(c1cnccn1)N(C(=O)c1ccco1)c1ccc(C(C)(C)C)cc1 (centres undefined)
CC50 at 120 h [1]: 138 µM

CC(C)(C)NC(=O)C(c1c[nH]cn1)N(C(=O)c1ccco1)c1ccc(C(C)(C)C)cc1 (centres undefined)
IC50 [2]: > 20 µM

CC(C)C[C@H](NC(=O)OCc1ccccc1)C(=O)N[C@@H](C[C@@H]1CCNC1=O)C(O)S(=O)(=O)O (some centres undefined)
EC50 (SARS-CoV-2): 1.51 µM | IC50 [3]: ≤ 0.16 µM | IC50 [4]: ≤ 0.16 µM | IC50 [5]: > 50 µM | IC50 [6]: ≤ 0.16 µM | IC50 [7]: ≤ 0.074 µM | IC50 [8]: ≤ 0.16 µM | IC50 [9]: > 50 µM | IC50 [10]: ≤ 0.16 µM | IC50 (Procathepsin L [11]): ≤ 0.074 µM

CC(C)(C)NC(=O)C(c1cncnc1)N(C(=O)c1ccco1)c1ccc(C(C)(C)C)cc1 (centres undefined)
IC50 [2]: > 20 µM

C[C@H](NC(=O)C(c1cccnc1)N(C(=O)c1ccco1)c1ccc(-c2cccs2)cc1)c1ccccc1 (some centres undefined)
CC50 at 120 h [1]: 89.6 µM | IC50 [2]: 0.56 µM

O=C(NC1CCCC1)C(c1cccnc1)N(C(=O)c1ccco1)c1ccc(-c2ccccc2)cc1 (centres undefined)
CC50 at 120 h [1]: > 200 µM | IC50 [2]: 4.1 µM

C[C@H](NC(=O)C(c1cccnc1)N(C(=O)c1ccno1)c1ccc(C2CCCCC2)cc1)c1ccccc1 (some centres undefined)
CC50 at 120 h [1]: 17.5 µM

C[C@H](NC(=O)C(c1cccnc1)N(C(=O)c1ccco1)c1ccc(-c2ccccn2)cc1)c1ccccc1 (some centres undefined)
CC50 at 120 h [1]: 236 µM

O=C(NC1CCCCC1)C(c1cccnc1)N(C(=O)c1ccco1)c1ccc(-c2ccccc2)cc1 (centres undefined)
CC50 at 120 h [1]: 53.5 µM

O=C(NC1CC1)C(c1cccnc1)N(C(=O)c1ccco1)c1ccc(-c2ccccc2)cc1 (centres undefined)
IC50 [2]: 12.1 µM

C[C@H](NC(=O)C(c1cccnc1)N(C(=O)c1ccco1)c1ccc(C2CCCCC2)cc1)c1ccccc1 (some centres undefined)
CC50 at 120 h [1]: 9.61 µM

Cc1ccc(S(=O)(=O)CNC(=O)C(c2cccnc2)N(C(=O)c2ccco2)c2ccc(C(C)(C)C)cc2)cc1 (centres undefined)
IC50 [2]: > 20 µM

O=C(NCCCc1ccccc1)C(c1cccnc1)N(C(=O)c1ccco1)c1ccc(-c2ccccc2)cc1 (centres undefined)
CC50 at 120 h [1]: > 200 µM | EC50 (SARS-CoV-2): 2.04 µM | selectivity ratio [12]: > 98

CC(C)(C)c1ccc(N(C(=O)c2ccco2)C(C(=O)NC2CCCCC2)c2cccnc2)cc1 (centres undefined)
CC50 at 120 h [1]: 18.2 µM | IC50 [2]: 2.39 µM

C[C@H](NC(=O)C(c1cccnc1)N(C(=O)c1ccco1)c1ccc(-c2ccco2)cc1)c1ccccc1 (some centres undefined)
CC50 at 120 h [1]: 56.4 µM

C[C@H](NC(=O)C(c1cccnc1)N(C(=O)c1ccco1)c1ccc(-c2ccccc2)cc1)c1ccccc1 (some centres undefined)
CC50 at 120 h [1]: > 200 µM | EC50 (SARS-CoV-2): 1.61 µM | IC50 [2]: 0.66 µM

C[C@H](NC(=O)C(c1cccnc1)N(C(=O)c1ccco1)c1ccc(-n2cccc2)cc1)c1ccccc1 (some centres undefined)
CC50 at 120 h [1]: > 200 µM | EC50 (SARS-CoV-2): 1.73 µM | selectivity ratio [12]: > 116

Cc1cccc(C)c1NC(=O)C(c1cccnc1)N(C(=O)c1ccco1)c1ccc(C(C)(C)C)cc1 (centres undefined)
IC50 [2]: > 20 µM

C[C@H](NC(=O)C(c1cccnc1)N(C(=O)c1cnco1)c1ccc(-c2ccccc2)cc1)c1ccccc1 (some centres undefined)
CC50 at 120 h [1]: 67 µM

C[C@H](NC(=O)[C@H](c1cccnc1)N(C(=O)c1ccco1)c1ccc(-c2ccccc2)cc1)c1ccccc1
IC50 [2]: > 20 µM

CC(C)(C)c1ccc(N(C(=O)c2ccco2)C(C(=O)NC2CCCC2)c2cccnc2)cc1 (centres undefined)
CC50 at 120 h [1]: 101 µM

CC(C)(C)c1ccc(N(C(=O)c2ccco2)C(C(=O)NC2CC2)c2cccnc2)cc1 (centres undefined)
CC50 at 120 h [1]: 52.8 µM

CC(C)(C)CC(C)(C)NC(=O)C(c1cccnc1)N(C(=O)c1ccco1)c1ccc(-c2ccccc2)cc1 (centres undefined)
CC50 at 120 h [1]: 148 µM | IC50 [2]: 2.14 µM

C[C@H](NC(=O)C(c1cccnc1)N(C(=O)c1ccno1)c1ccc(-c2ccccc2)cc1)c1ccccc1 (some centres undefined)
CC50 at 120 h [1]: > 200 µM

C[C@H](NC(=O)C(c1cccnc1)N(C(=O)c1ccco1)c1ccc([Si](C)(C)C)cc1)c1ccccc1 (some centres undefined)
CC50 at 120 h [1]: 19.4 µM

C[C@H](NC(=O)C(c1cnccn1)N(C(=O)c1c[nH]cn1)c1ccc(-c2ccccc2)cc1)c1ccccc1 (some centres undefined)
CC50 at 120 h [1]: 148 µM | EC50 (SARS-CoV-2): 4.54 µM | selectivity ratio [12]: 32.6

O=C(NCC(c1ccccc1)c1ccccc1)C(c1cccnc1)N(C(=O)c1ccco1)c1ccc(-c2ccccc2)cc1 (centres undefined)
CC50 at 120 h [1]: > 200 µM

C[C@H](NC(=O)[C@@H](c1cccnc1)N(C(=O)c1ccco1)c1ccc(-c2ccccc2)cc1)c1ccccc1
CC50 at 120 h [1]: > 100 µM | IC50 [2]: 0.2 µM | IC50 [13]: > 60 µM | IC50 (Procathepsin L [14]): 10.5 µM | Kd [15]: 9.43 µM | IC50 [16]: 0.27 µM | IC50 [17]: 6 µM

CC(C)(C)CC(C)(C)NC(=O)C(c1cccnc1)N(C(=O)c1ccco1)c1ccc(C(C)(C)C)cc1 (centres undefined)
IC50 [2]: > 20 µM

C[C@H](NC(=O)C(c1cnccn1)N(C(=O)c1ccco1)c1ccc(-c2ccccc2)cc1)c1ccccc1 (some centres undefined)
CC50 at 120 h [1]: > 200 µM | EC50 (SARS-CoV-2): 0.82 µM | selectivity ratio [12]: > 244

C[C@H](NC(=O)C(c1cccnc1)N(C(=O)c1c[nH]cn1)c1ccc(-c2ccccc2)cc1)c1ccccc1 (some centres undefined)
CC50 at 120 h [1]: 129 µM | EC50 (SARS-CoV-2): 13.1 µM | selectivity ratio [12]: 9.9
